# Active and inactive are the calls of the source. The rule behind the calls is not given here.
# What was measured:
# [1] = test system: Canis familiaris; experiment: Antiarrhythmic activity in anesthetized acute myocardial infarction dog model assessed as normal ECG complexes at 2.5 mg/kg, iv administered 10 mins prior to infarction measured during 1-hr postinfarction period (reference value: 19%); format: functional, Canis lupus familiaris, Heart
# How it was run: (§1)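 Sclerosing agent (tetrafluorohexachlorobutane) injected into the anterior descending coronary artery to produce a multifocal ventricular arrhythmia. Single iv dose 10 min before infarction. Segmented ECG tracings over the 1 h after infarction were scored as the percentage of complexes of sinus origin (normal). Saline controls were run alongside.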
# [2] = test system: Canis familiaris; experiment: Antiarrhythmic activity in anesthetized acute myocardial infarction dog model assessed as normal ECG complexes at 1.25 mg/kg, iv administered 10 mins prior to infarction measured during 1-hr postinfarction period (reference value: 19%); format: functional, Canis lupus familiaris, Heart; how it was run: as §1
# [3] = test system: Canis familiaris; experiment: Antiarrhythmic activity in iv dosed anesthetized acute myocardial infarction dog model assessed as protection against ventricular arrhythmia development administered 10 mins prior to infarction measured during 1-hr postinfarction period; format: functional, Canis lupus familiaris, Heart; how it was run: as §1
# [4] = test system: Canis familiaris; experiment: Antiarrhythmic activity in anesthetized acute myocardial infarction dog model assessed as normal ECG complexes at 0.25 mg/kg, iv administered 10 mins prior to infarction measured during 1-hr postinfarction period (reference value: 19%); format: functional, Canis lupus familiaris, Heart; how it was run: as §1
# [5] = test system: Canis familiaris; experiment: Antiarrhythmic activity in anesthetized acute myocardial infarction dog model assessed as normal ECG complexes at 0.5 mg/kg, iv administered 10 mins prior to infarction measured during 1-hr postinfarction period (reference value: 19%); format: functional, Canis lupus familiaris, Heart; how it was run: as §1
# [6] = test system: Canis familiaris; experiment: Antiarrhythmic activity in anesthetized acute myocardial infarction dog model assessed as normal ECG complexes at 10 mg/kg, iv administered 10 mins prior to infarction measured during 1-hr postinfarction period (reference value: 19%); format: functional, Canis lupus familiaris, Heart; how it was run: as §1
# [7] = test system: Canis familiaris; experiment: Antiarrhythmic activity in anesthetized acute myocardial infarction dog model assessed as normal ECG complexes at 0.06 mg/kg, iv administered 10 mins prior to infarction measured during 1-hr postinfarction period (reference value: 19%); format: functional, Canis lupus familiaris, Heart; how it was run: as §1
# [8] = test system: Canis familiaris; experiment: Antiarrhythmic activity in anesthetized acute myocardial infarction dog model assessed as normal ECG complexes at 5 mg/kg, iv administered 10 mins prior to infarction measured during 1-hr postinfarction period (reference value: 19%); format: functional, Canis lupus familiaris, Heart; how it was run: as §1
# [9] = test system: Canis familiaris; experiment: Effect on cardiac conduction in anesthetized acute myocardial infarction dog model assessed as increase in QT duration at 2.5 mg/kg, iv administered 10 mins prior to infarction measured after 10 mins (reference value: 2 ms); format: functional, Canis lupus familiaris, Heart
# [10] = test system: Canis familiaris; experiment: Reduction in heart rate in anesthetized acute myocardial infarction dog model at 10 mg/kg, iv administered 10 mins prior to infarction (reference value: 6 bpm); format: functional, Canis lupus familiaris
# [11] = test system: Canis familiaris; experiment: Effect on cardiac conduction in anesthetized acute myocardial infarction dog model assessed as increase in QT duration at 10 mg/kg, iv administered 10 mins prior to infarction measured after 10 mins (reference value: 2 ms); format: functional, Canis lupus familiaris, Heart
# [12] = test system: Canis familiaris; experiment: Reduction in heart rate in anesthetized acute myocardial infarction dog model at 5 mg/kg, iv administered 10 mins prior to infarction (reference value: 6 bpm); format: functional, Canis lupus familiaris
# [13] = test system: Canis familiaris; experiment: Effect on cardiac conduction in anesthetized acute myocardial infarction dog model assessed as increase in QT duration at 5 mg/kg, iv administered 10 mins prior to infarction measured after 10 mins (reference value: 2 ms); format: functional, Canis lupus familiaris, Heart
# [14] = test system: Canis familiaris; experiment: Reduction in heart rate in anesthetized acute myocardial infarction dog model at 2.5 mg/kg, iv administered 10 mins prior to infarction (reference value: 6 bpm); format: functional, Canis lupus familiaris
# [15] = test system: Canis familiaris; experiment: Effect on cardiac conduction in anesthetized acute myocardial infarction dog model assessed as increase in PR interval at 2.5 mg/kg, iv administered 10 mins prior to infarction measured after 10 mins (reference value: 0 ms); format: functional, Canis lupus familiaris, Heart
# [16] = test system: Canis familiaris; experiment: Effect on cardiac conduction in anesthetized acute myocardial infarction dog model assessed as increase in PR interval at 10 mg/kg, iv administered 10 mins prior to infarction measured after 10 mins (reference value: 0 ms); format: functional, Canis lupus familiaris, Heart
# [17] = test system: Canis familiaris; experiment: Effect on cardiac conduction in anesthetized acute myocardial infarction dog model assessed as increase in PR interval at 5 mg/kg, iv administered 10 mins prior to infarction measured after 10 mins (reference value: 0 ms); format: functional, Canis lupus familiaris, Heart
# [18] = test system: Canis familiaris; experiment: Antiarrhythmic activity in anesthetized acute myocardial infarction dog model assessed as normal ECG complexes at 10 mg/kg, po administered 120 mins prior to infarction measured post-infarction; format: functional, Canis lupus familiaris, Heart
# How it was run: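 Oral dosing 120 min before infarction in the same intracoronary tetrafluorohexachlorobutane arrhythmia model. Protection was read from ECG complexes after infarction, as the percentage that were normal.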
# [19] = test system: Canis familiaris; experiment: Hypotensive activity in iv dosed anesthetized dog at higher doses; format: ADME, organism-based, Canis lupus familiaris; settings: in vivo
# [20] = test system: Canis familiaris; experiment: Myocardial depressant activity in iv dosed anesthetized dog at higher doses; format: ADME, organism-based, Canis lupus familiaris, Myocardium; settings: in vivo
# [21] = test system: Canis familiaris; experiment: Effect on cardiac conduction in anesthetized acute myocardial infarction dog model assessed as increase in PR interval at 0.0125 mg/kg/min, iv administered as continuous infusion for 60 mins measured after 10 mins (reference value: 0 ms); format: functional, Canis lupus familiaris, Heart
# [22] = test system: Canis familiaris; experiment: Effect on cardiac conduction in anesthetized acute myocardial infarction dog model assessed as increase in PR interval at 0.03 mg/kg/min, iv administered as continuous infusion for 60 mins measured after 10 mins (reference value: 0 ms); format: functional, Canis lupus familiaris, Heart
# [23] = test system: Canis familiaris; experiment: Effect on cardiac conduction in anesthetized acute myocardial infarction dog model assessed as increase in QT duration at 0.0125 mg/kg/min, iv administered as continuous infusion for 60 mins measured after 10 mins (reference value: 2 ms); format: functional, Canis lupus familiaris, Heart
# [24] = test system: Canis familiaris; experiment: Effect on cardiac conduction in anesthetized acute myocardial infarction dog model assessed as increase in PR interval at 0.06 mg/kg/min, iv administered as continuous infusion for 60 mins measured after 10 mins (reference value: 0 ms); format: functional, Canis lupus familiaris, Heart
# [25] = test system: Canis familiaris; experiment: Effect on cardiac conduction in anesthetized acute myocardial infarction dog model assessed as increase in PR interval at 0.025 mg/kg/min, iv administered as continuous infusion for 60 mins measured after 10 mins (reference value: 0 ms); format: functional, Canis lupus familiaris, Heart
# [26] = test system: Canis familiaris; experiment: Effect on cardiac conduction in anesthetized acute myocardial infarction dog model assessed as increase in QT duration at 0.025 mg/kg/min, iv administered as continuous infusion for 60 mins measured after 10 mins (reference value: 2 ms); format: functional, Canis lupus familiaris, Heart
# [27] = test system: Canis familiaris; experiment: Effect on cardiac conduction in anesthetized acute myocardial infarction dog model assessed as increase in QT duration at 0.03 mg/kg/min, iv administered as continuous infusion for 60 mins measured after 10 mins (reference value: 2 ms); format: functional, Canis lupus familiaris, Heart
# [28] = test system: Canis familiaris; experiment: Effect on cardiac conduction in anesthetized acute myocardial infarction dog model assessed as increase in QT duration at 0.06 mg/kg/min, iv administered as continuous infusion for 60 mins measured after 10 mins (reference value: 2 ms); format: functional, Canis lupus familiaris, Heart
# [29] = test system: Canis familiaris; experiment: Antiarrhythmic activity in anesthetized acute myocardial infarction dog model assessed as normal ECG complexes at 0.07 mg/kg, iv administered 10 mins prior to infarction measured during 1-hr postinfarction period (reference value: 19%); format: functional, Canis lupus familiaris, Heart; how it was run: as §1
# [30] = Canis lupus familiaris, Heart, iv, read-out: ED75
SMILES,Activity [1] [%],Activity [2] [%],"ED75 [3, 30] [mg/kg]",Activity [4] [%],Activity [5] [%],further results
NCc1ccccc1C(F)(F)C(F)(F)c1ccc(F)cc1,74,52,3,20,–,–
Cl.NCCc1ccccc1C(F)(F)C(F)(F)c1ccccc1,88,–,2,–,27,–
Cl.Nc1ccccc1C(F)(F)C(F)(F)c1ccccc1,10,–,–,–,–,"Activity [6]: 26%; ED75 ([3]; Canis lupus familiaris, Heart): inactive"
CC(N)c1ccc(C(F)(F)C(F)(F)c2ccccc2)cc1.Cl (stereo unspecified),80,25,4,–,–,–
Br.FC(F)(c1ccccc1)C(F)(F)c1cccc(CNCc2ccccc2)c1CNCc1ccccc1,99,98,0.64,–,65,–
Cc1ccc(C(F)(F)C(F)(F)c2ccc(C(C)(C)N)cc2)cc1.Cl,88,75,1.4,52,–,Activity [7]: 15%
Cl.FC(F)(c1ccccc1)C(F)(F)c1ccccc1CNCc1ccccc1,–,–,0.84,23,74,–
CNCc1ccccc1C(F)(F)C(F)(F)c1ccccc1.Cl,93,–,0.84,38,73,–
C=C[C@H]1CN2CC[C@H]1C[C@@H]2[C@@H](O)c1ccnc2ccc(OC)cc12 [QUINIDINE],25,–,9.4,–,–,Activity [8]: 46%; Time [9]: 33 ms; Activity [6]: 89%; Activity [10]: 31 bpm; Time [11]: 78 ms; Activity [12]: 24 bpm; Time [13]: 36 ms; Activity [14]: 21 bpm; Time [15]: 0 ms; Time [16]: 15 ms; Time [17]: 8 ms
Cc1c(CN)cccc1C(F)(F)C(F)(F)c1ccccc1.Cl,49,–,–,–,–,–
CC(N)c1ccccc1C(F)(F)C(F)(F)c1ccccc1.O=C(O)/C=C\C(=O)O (stereo unspecified),87,82,1.3,–,43,–
CC(C)(N)c1ccc(C(F)(F)C(F)(F)c2ccccc2)cc1.Cl,98,89,0.6,50,75,Activity [7]: 35%; Activity [18]: >=80%
Cl.NCc1ccc(C(F)(F)C(F)(F)c2ccccc2)cc1,37,–,–,–,–,–
Br.FC(F)(c1ccccc1)C(F)(F)c1cccc2c1CNC2,51,–,7,–,–,Activity [8]: 71%
CNC(C)c1ccccc1C(F)(F)C(F)(F)c1ccccc1.O=C(O)/C=C\C(=O)O (stereo unspecified),88,91,0.88,35,59,–
CC(C)(N)c1cccc(C(F)(F)C(F)(F)c2ccccc2)c1.Cl,80,45,2.7,–,–,–
CN(C)Cc1ccccc1C(F)(F)C(F)(F)c1ccccc1.Cl,61,–,4.8,–,–,Activity [8]: 75%
O=C1NC(=O)C(c2ccccc2)(c2ccccc2)N1 [PHENYTOIN],17,–,–,–,–,Activity [8]: 40%; Time [9]: 5 ms; Activity [19]: Toxic; Activity [12]: 13 bpm; Activity [20]: Toxic; Time [13]: 3 ms; Activity [14]: 11 bpm; Time [15]: 10 ms; Time [17]: 8 ms
CCN(CC)CC(=O)Nc1c(C)cccc1C [LIDOCAINE],–,–,–,–,–,Time [21]: 0 ms; Time [22]: 0 ms; Time [23]: 0 ms; Time [24]: 0 ms; Time [25]: 2 ms; Time [26]: 0 ms; Time [27]: 0 ms; Time [28]: 0 ms
CNC(C)(C)c1ccc(C(F)(F)C(F)(F)c2ccccc2)cc1.Cl,99,86,0.5,68,65,Activity [7]: 27%; Activity [18]: >=80%
CN(C)C(C)(C)c1ccc(C(F)(F)C(F)(F)c2ccccc2)cc1.Cl,83,53,2.1,–,–,–
Cl.NCc1ccccc1C(F)(F)C(F)(F)c1ccccc1,98,91,0.2,81,86,Activity [29]: 58%; Activity [18]: >=80%
"CNC(C)c1ccccc1C(F)(F)C(F)(F)c1ccccc1.O=C(O)C(O)C(O)C(=O)O (single isomer, unassigned; (-))",–,–,–,44,–,Activity ([5]; 0.5 mg/kg): 84%; ED75 [3]: 0.48 mg/kg
NCc1cc(F)ccc1C(F)(F)C(F)(F)c1ccccc1,–,–,0.5,–,48,–
Cl.NCc1ccccc1C(F)(F)C(F)(F)C(F)(F)c1ccccc1,83,68,1.8,24,–,–
Br.CNCc1cccc(C(F)(F)C(F)(F)c2ccccc2)c1CNC,92,65,1.3,30,61,–
CNC(C)(C)c1ccc(C(F)(F)C(F)(F)c2ccc(C)cc2)cc1.Cl,67,–,–,–,–,–
"CNC(C)c1ccccc1C(F)(F)C(F)(F)c1ccccc1.O=C(O)C(O)C(O)C(=O)O (single isomer, unassigned; (+))",–,72,–,–,–,Activity ([5]; 0.5 mg/kg): 26%; ED75 [3]: 2 mg/kg
CC(O)C(=O)O.NCc1ccccc1C(F)(F)C(F)(F)c1ccccc1CN,71,59,2.5,–,38,–
